Experimental data of several laboratories.
Target: Mitogen-activated protein kinase 12 (MAPK12, Homo sapiens, UniProt P53778)
One construct used (P53778 1-367): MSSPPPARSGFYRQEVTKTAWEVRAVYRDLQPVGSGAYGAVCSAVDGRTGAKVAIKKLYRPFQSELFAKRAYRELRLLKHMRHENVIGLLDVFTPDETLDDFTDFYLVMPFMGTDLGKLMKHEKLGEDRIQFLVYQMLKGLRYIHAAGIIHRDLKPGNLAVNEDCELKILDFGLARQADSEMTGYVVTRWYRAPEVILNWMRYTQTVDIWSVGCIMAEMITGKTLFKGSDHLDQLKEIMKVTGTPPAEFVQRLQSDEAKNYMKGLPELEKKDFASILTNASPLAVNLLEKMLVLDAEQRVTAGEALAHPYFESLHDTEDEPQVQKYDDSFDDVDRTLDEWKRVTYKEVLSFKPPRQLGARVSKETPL

SMILES | observed | action | method | tested at | quantity | result
Cn1cc(-c2cc(F)cc(N3CCn4c(cc5c4CCCC5)C3=O)c2CO)cc(Nc2ccc(N3CCN(C4COC4)CC3)cn2)c1=O | enzyme activity | inhibitor | – | 0.1 µM | inhibition | 16%
Cc1nn(C)cc1-c1nc2c(N3CCN(Cc4ccc(Cl)cc4)CC3)c(Cl)cnc2[nH]1 | binding | – | competition with immobilised ligand | 1 µM | remaining binding | 100%
O=c1[nH]c2ccccc2n1C1CCN(Cc2ccc(-c3[nH]c4cc5ncnc5cc4nc3-c3ccccc3)cc2)CC1 | cell-free assay | – | – | 0.5 µM | remaining signal | 93.1%
Nc1ncc(-c2nc(N3CCOCC3)nc(N3CCOCC3)n2)c(C(F)F)n1 | binding | – | competition with immobilised ligand | 10 µM | remaining binding | 100%
Cn1cncc1[C@](O)(COc1ccc(C#N)cc1-c1ccc(OC(F)(F)F)cc1)c1ccc(C#N)cc1 | cell-free assay | – | competition with immobilised ligand | 1 µM | remaining binding | 100%
COc1ncccc1-c1cnn2ccc(N3CCN(C(=O)OC(C)C)CC3)nc12 | binding | – | competition with immobilised ligand | 1 µM | remaining binding | 100%
CC(C)(C)c1cc(C=C(C#N)C#N)cc(Br)c1O | enzyme activity | inhibitor | – | 0.5 µM | remaining activity | 102%
Cn1cc(-c2cccc(N3CCc4c(sc5c4CC(C)(C)C5)C3=O)c2CO)cc(Nc2ccncn2)c1=O | enzyme activity | inhibitor | – | 1 µM | inhibition | 11%
